Data set [1] concerns T47D breast cancer cell line. The data set is described as follows: MTT cell viability assay, T47D breast cancer cells. As to conditions: read-out: IC50 on T47D, 48 h. The data set is classed as cell-based, human. In outline: (§1)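 Cells grown in DMEM with 10% FBS, 100 units/ml penicillin/streptomycin and 2 mM L-glutamine at 37 °C, 5% CO₂. 5 × 10³ cells/well were seeded and attached overnight, then given test compound at 0–200 μM for 48 h. MTT was added for 4 h at 37 °C and absorbance read at 570 nm. Viability was taken relative to untreated control cells. Mean ± SD from at least three independent experiments.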
(Tetrazolium dyes change colour on reduction, which living cells bring about.)

The subject of data set [2] is MDA-MB-231 breast cancer cell line. The data set is described as follows: MTT cell viability assay, MDA-MB-231 breast cancer cells. It counts as cell-based, human. As to conditions: read-out: IC50 on MDA-MB-231. In outline:
as §1

In data set [3] the test system is HaCaT human keratinocyte cell line. The data set is described as follows: MTT cell viability assay, HaCaT control cells. The data set is classed as cell-based. To be noted: read-out: IC50 on HaCaT (human fibroblasts in text), 48 h. In outline:
as §1

Data set [4] concerns MCF-7 breast cancer cells. To be noted: 0–100 μM; cited from earlier work.
Data set [5] relates to MDA-MB-231 breast cancer cells. As to conditions: 0–100 μM; cited from earlier work.

Usually IC50 stands for the concentration that inhibits the measured activity by half.

Read-outs that look alike come from different tables or passages of the source.

Regarding coelonin [Compound 10], the IC50 in data set [1] (MTT, 0–200 μM) was found to be 44.4 ± 2.7 µM; in data set [2] (MTT, 48 h, 0–200 μM), 63.8 ± 10.3 µM; in data set [3] (MTT, 0–200 μM) it was 114 ± 7.65 µM.

Take `O=Cc1ccc(O)c(O)c1` [Compound 11, 3,4-dihydroxybenzaldehyde]: the IC50 was determined as 67.7 ± 5.9 µM in data set [1] (Homo sapiens, T47D); 67.2 ± 5.72 µM in data set [2] (Homo sapiens, MDA-MB-231, 48 h); 115 ± 7.69 µM in data set [3] (Homo sapiens, HaCaT). Moreover, the “cytotoxic effect on MCF-7” value in data set [4] was “did not show an anticancer effect”. For the same molecule, in data set [5], the “cytotoxic effect on MDA-MB-231” value is “did not show an anticancer effect”.

With `COc1cc([C@@H]2c3cc4c(cc3[C@@H](O[C@@H]3O[C@@H]5CO[C@@H](C)O[C@H]5[C@H](O)[C@H]3O)[C@H]3COC(=O)[C@H]23)OCO4)cc(OC)c1O` [etoposide, reference compound], in data set [3] (Homo sapiens, HaCaT), the IC50 came out at 4.86 ± 0.35 µM.
